Measurements: ChEMBL document CHEMBL4346709, “Design and Optimization Leading to an Orally Active TTK Protein Kinase Inhibitor with Robust Single Agent Efficacy” (J Med Chem, 2019)

Tests used:
[1] = biological target: T1, Dual specificity protein kinase TTK (Homo sapiens, UniProt P33981); assay: Inhibition of TTK in human CAL51 cells assessed as decrease in phosphorylated KNL-1 T943 levels after 1 hr by Western blot analysis; assay type: cell-based
T1 sequence (P33981 whole entry): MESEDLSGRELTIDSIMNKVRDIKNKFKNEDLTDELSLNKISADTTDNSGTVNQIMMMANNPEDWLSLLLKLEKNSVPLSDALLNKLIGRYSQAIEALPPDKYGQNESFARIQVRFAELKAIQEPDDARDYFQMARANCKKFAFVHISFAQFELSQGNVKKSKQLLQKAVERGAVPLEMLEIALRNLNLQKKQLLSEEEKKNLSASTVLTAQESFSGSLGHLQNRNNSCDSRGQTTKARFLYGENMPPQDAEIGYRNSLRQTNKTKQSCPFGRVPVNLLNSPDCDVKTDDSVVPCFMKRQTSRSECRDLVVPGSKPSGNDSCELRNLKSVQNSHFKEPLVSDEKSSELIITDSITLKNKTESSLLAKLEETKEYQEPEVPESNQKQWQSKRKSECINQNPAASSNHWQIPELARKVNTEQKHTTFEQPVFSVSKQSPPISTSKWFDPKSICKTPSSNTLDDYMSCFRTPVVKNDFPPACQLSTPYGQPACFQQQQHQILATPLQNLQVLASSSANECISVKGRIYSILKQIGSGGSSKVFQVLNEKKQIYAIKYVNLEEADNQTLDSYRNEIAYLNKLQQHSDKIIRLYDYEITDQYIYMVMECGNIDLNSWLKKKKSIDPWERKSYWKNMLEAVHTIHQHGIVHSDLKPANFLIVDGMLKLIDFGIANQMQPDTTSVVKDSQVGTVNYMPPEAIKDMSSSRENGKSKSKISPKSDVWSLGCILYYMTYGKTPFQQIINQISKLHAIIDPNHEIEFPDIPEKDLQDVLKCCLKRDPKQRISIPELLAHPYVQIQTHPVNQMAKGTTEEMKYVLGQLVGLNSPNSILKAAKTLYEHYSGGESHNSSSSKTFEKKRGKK

[2] = biological target: Leucine-rich repeat serine/threonine-protein kinase 2 (Homo sapiens, UniProt Q5S007, G2019S); assay: Inhibition of recombinant human GST-tagged LRRK2 G2019S mutant catalytic domain (970 to 2527 residues) expressed in baculovirus expression system using LRRKtide as substrate measured after 1 hr by Alexa-fluor-647 ADP tracer-based ADAPTA assay
Leucine-rich repeat serine/threonine-protein kinase 2, sequence (Q5S007 whole entry G2019S, the tested form may be a part): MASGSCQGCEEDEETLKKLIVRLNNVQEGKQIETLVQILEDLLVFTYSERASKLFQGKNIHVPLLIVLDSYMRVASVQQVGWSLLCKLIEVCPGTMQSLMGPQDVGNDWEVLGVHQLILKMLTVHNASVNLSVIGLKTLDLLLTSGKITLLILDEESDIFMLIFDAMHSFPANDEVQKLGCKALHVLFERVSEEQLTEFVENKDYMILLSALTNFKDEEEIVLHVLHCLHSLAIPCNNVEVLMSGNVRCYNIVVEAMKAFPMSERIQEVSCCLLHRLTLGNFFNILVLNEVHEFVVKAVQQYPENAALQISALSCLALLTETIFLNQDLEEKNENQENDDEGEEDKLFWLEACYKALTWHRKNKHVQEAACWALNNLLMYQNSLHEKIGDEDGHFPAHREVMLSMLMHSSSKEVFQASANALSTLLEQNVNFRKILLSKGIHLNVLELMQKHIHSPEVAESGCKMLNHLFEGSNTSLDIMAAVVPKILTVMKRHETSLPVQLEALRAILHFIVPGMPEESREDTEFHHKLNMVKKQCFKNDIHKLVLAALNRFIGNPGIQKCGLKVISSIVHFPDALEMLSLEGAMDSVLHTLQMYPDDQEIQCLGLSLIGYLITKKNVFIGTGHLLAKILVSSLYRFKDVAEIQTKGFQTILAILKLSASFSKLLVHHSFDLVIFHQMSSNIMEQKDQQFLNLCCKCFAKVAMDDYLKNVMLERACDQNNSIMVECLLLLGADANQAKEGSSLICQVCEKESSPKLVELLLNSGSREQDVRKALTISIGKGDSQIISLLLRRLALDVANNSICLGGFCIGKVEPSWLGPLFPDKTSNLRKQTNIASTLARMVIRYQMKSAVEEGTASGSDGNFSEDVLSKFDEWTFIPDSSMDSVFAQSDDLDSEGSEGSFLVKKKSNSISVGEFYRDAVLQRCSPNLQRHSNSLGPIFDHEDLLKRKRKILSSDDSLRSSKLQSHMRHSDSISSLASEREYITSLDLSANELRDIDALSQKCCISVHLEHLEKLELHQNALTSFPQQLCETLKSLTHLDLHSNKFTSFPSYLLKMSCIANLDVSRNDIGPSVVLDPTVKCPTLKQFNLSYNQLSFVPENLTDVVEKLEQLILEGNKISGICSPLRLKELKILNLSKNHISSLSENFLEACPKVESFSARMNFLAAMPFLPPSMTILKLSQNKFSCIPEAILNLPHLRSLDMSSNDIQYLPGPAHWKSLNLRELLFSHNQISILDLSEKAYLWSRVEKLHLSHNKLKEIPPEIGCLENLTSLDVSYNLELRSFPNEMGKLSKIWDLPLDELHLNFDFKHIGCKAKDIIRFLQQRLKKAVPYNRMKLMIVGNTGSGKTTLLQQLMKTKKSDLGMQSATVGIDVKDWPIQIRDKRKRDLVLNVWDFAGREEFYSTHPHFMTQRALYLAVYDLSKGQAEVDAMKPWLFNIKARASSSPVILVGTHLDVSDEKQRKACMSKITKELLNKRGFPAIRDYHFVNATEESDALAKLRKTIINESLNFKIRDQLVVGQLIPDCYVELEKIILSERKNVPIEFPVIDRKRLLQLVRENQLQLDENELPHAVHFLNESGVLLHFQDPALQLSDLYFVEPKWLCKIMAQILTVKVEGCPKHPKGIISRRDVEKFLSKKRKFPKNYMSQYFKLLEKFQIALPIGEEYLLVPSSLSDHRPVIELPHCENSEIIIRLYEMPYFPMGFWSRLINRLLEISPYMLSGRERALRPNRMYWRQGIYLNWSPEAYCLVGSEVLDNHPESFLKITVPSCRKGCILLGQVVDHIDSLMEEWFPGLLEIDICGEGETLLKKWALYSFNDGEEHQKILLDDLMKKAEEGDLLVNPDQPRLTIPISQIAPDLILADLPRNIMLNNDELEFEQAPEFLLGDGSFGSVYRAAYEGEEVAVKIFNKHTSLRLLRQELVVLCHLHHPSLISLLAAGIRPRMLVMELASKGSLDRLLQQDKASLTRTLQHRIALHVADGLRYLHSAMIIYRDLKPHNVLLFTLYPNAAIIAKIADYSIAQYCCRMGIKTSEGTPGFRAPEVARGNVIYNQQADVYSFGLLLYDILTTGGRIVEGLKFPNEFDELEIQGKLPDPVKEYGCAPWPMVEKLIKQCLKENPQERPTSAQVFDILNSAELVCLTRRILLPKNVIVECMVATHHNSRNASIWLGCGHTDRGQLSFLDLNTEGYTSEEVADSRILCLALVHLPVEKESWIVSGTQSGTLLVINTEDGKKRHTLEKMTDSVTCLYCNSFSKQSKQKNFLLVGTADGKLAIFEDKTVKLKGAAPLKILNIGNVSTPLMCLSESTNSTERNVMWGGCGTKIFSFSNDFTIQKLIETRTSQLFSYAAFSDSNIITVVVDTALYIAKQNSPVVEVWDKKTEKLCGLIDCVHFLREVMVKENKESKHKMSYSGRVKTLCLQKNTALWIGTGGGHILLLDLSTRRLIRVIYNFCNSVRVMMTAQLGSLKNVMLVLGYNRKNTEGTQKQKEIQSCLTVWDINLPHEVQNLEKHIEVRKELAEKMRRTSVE

LRRK2 = LRRK2 (Homo sapiens, UniProt Q5S007); assay: Inhibition of recombinant human GST-tagged LRRK2 catalytic domain (970 to 2527 residues) expressed in baculovirus expression system at 3 uM using LRRKtide as substrate measured after 1 hr by Alexa fluor-647 ADP tracer-based ADAPTA assay relative to control; details: probe LRRKtide
LRRK2, sequence (Q5S007 whole entry, the tested form may be a part): as the sequence (Q5S007 whole entry G2019S, the tested form may be a part) above, with S2019G counted along it
Method in brief: (§1)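 Kinase selectivity panel: single-point assessment at 3 µM, n=1.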

[3] = biological target: T2, Mitogen-activated protein kinase 9 (Homo sapiens, UniProt P45984); assay: Inhibition of recombinant human full length His-tagged JNK2 expressed in baculovirus expression system by Z'-LYTE assay
Target sequence in this assay (P45984 whole entry): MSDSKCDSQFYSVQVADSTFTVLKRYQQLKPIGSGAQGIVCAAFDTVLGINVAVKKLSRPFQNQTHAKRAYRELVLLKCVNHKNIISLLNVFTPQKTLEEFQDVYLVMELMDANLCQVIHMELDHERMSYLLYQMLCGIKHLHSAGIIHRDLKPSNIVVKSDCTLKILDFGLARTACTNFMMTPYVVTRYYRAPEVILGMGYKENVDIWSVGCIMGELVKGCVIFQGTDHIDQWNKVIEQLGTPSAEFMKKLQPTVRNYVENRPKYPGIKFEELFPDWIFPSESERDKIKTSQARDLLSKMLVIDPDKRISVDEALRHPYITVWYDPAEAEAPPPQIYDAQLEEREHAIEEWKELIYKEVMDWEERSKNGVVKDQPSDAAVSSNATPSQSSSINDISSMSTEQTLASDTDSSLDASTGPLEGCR

[4] = biological target: T2, Mitogen-activated protein kinase 9; assay: Inhibition of recombinant human full length His-tagged JNK2 expressed in baculovirus expression system at 3 uM by Z'-LYTE assay relative to control; method in brief: as §1
Target sequence in this assay (P45984 whole entry, looked up): as the sequence (P45984 whole entry) above

[5] = biological target: T3, Testis-specific serine/threonine-protein kinase 1 (Homo sapiens, UniProt Q9BXA7); assay: Inhibition of recombinant human full length His-tagged TSSK1 expressed in baculovirus expression system by Z'-LYTE assay
T3 sequence (Q9BXA7 whole entry): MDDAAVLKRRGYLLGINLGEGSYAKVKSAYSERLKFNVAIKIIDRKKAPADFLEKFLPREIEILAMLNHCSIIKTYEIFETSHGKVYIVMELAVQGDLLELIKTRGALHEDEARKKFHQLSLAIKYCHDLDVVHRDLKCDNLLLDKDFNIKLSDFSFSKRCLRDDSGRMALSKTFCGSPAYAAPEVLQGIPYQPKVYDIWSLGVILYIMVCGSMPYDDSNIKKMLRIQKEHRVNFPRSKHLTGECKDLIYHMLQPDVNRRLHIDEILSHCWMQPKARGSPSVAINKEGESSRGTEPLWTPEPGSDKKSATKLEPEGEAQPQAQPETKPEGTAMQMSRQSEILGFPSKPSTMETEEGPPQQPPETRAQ

[6] = biological target: Dual specificity protein kinase CLK2 (Homo sapiens, UniProt P49760); assay: Inhibition of recombinant human GST-tagged CLK2 catalytic domain (137 to 498 residues) expressed in baculovirus expression system at 3 uM by Z'-LYTE assay relative to control; method in brief: as §1
Dual specificity protein kinase CLK2, sequence (P49760 whole entry, looked up, the tested form may be a part): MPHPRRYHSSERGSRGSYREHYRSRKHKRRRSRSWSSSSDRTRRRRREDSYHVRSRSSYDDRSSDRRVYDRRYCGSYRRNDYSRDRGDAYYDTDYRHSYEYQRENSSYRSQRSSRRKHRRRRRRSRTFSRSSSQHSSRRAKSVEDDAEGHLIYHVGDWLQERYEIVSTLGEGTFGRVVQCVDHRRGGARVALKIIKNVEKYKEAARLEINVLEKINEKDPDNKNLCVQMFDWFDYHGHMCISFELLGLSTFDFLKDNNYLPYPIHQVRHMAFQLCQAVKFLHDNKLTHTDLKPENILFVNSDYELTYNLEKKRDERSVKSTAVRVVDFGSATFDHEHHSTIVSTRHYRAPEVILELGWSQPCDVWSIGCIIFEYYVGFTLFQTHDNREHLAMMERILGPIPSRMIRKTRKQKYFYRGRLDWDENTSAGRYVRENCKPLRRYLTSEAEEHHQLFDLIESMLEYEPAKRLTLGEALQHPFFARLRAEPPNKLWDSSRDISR

Homo sapiens = species: Homo sapiens; assay: Selectivity ratio of IC50 for recombinant human GST-tagged LRRK2 catalytic domain (970 to 2527 residues) expressed in baculovirus expression system to IC50 for inhibition of Kinase Tracer 236 binding to recombinant human full-length GST-tagged TTk expressed in baculovirus expression system
[7] = Oral bioavailability in CB17 SCID mouse at 30 mg/kg; assay type: ADME, organism-based; details: in vivo
CAL-51 [8] = assay: Antitumor activity against human CAL51 cells xenografted in CB17 SCID mouse assessed as tumor growth inhibition at 30 mg/kg, po […] for 16 days and measured twice per week up to 31 days by caliper method relative to control; assay type: functional; details: CAL-51, po, read-out: TGI
Method in brief: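 Female CB17 SCID mice, 6-8 weeks old, inoculated subcutaneously with 2×10^6 CAL-51 cells. Oral dosing once weekly (QW) at 30-120 mg/kg, or 30 mg/kg BID QW, for 16 days, against vehicle control. Tumour long and short axes measured twice weekly by digital caliper; volume = width² × length/2. Values are TGI; data are mean ± SEM.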

[9] = Toxicity in CB17 SCID mouse xenografted with human CAL51 cells assessed as loss of body weight at 30 to 120 mg/kg, po administered every seven days for 16 days and measured up to 31 days; assay type: organism-based; details: in vivo
Method in brief: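 Female CB17 SCID mice bearing subcutaneous CAL-51 xenografts (2×10^6 cells). Oral dosing once weekly at 30-120 mg/kg, or 30 mg/kg BID once weekly, for 16 days. Body weight loss tracked alongside tumour measurements, against vehicle.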

CAL-51 [10] = assay: Induction of apoptosis in human CAL51 cells xenografted in CB17 SCID mouse assessed as activation of cleaved caspase-3 at 30 mg/kg, po measured after 1 to 48 hrs by MSD electrochemiluminescent immunoassay relative to control; assay type: functional
Method in brief: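 CB17 SCID mice bearing CAL-51 tumours of 300-500 mm3 given compound orally. At preset time points the mice were euthanised and the tumours dissected and snap-frozen in liquid nitrogen. pHH3 Ser10 or cleaved caspase measured by MSD electrochemiluminescent immunoassay kit. Data are mean ± SEM.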

C[C@@H](Oc1cc(C(=O)N(C)C)ccc1Nc1nc(O[C@H]2CC[C@@](C)(O)CC2)c2c(Cl)c[nH]c2n1)C(F)(F)F
IC50 [1]: 30 nM
IC50 [2]: 0.001 nM
inhibition at 1 h, 3 µM (LRRK2): > 80%
IC50 [3]: 0.059 nM
inhibition [4]: > 80%
IC50 [5]: 0.217 nM
inhibition [6]: > 80%
Ratio IC50 (Homo sapiens): < 100
bioavailability [7]: 60%
inhibition in vivo at 30 mg/kg (CAL-51 [8]): 84%
Activity [9]: Non-Toxic
Activity (CAL-51 [10]): 250%
